# Source: ChEMBL document CHEMBL1122954, “Synthesis and antiallergic activity of some quinolinones and imidazoquinolinones” (1985)
# What was measured:
# Type in all cases: functional
# Rattus norvegicus [1] = assay: Antiallergic activity by rat passive cutaneous anaphylaxis (PCA) assay when administered perorally at dose 100 mg/kg; conditions: route oral
# Rattus norvegicus [2] = assay: Antiallergic activity determined by rat passive cutaneous anaphylaxis (PCA) assay when administered intraperitoneally at dose 60 mg/kg; conditions: route intraperitoneal
# Rattus norvegicus [3] = assay: Percentage normal weight gain when dosed at 200 mg/kg on day one of the 2-week study in rat
# Method in brief: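 Male Sprague-Dawley rats, fasted 16 h, given a single oral dose in 0.1% Methocel; controls got vehicle. Groups of 8–10, weighed daily at about the same time over 2 weeks. Gain over the first 4 days compared with expected gain from standard growth charts for age and strain. Mean % of normal weight gain ± standard error.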
SMILES,Activity (Rattus norvegicus [1]),Activity (Rattus norvegicus [2]),Normal weight gain (Rattus norvegicus [3]) [%]
COC(=O)c1cc(=O)c2cccc3ncn1c32,1,16,68
O=CNc1cccc2c(O)cc(C(=O)O)nc12,16,91,
CCOC(=O)c1cn2cnc3cccc(c1=O)c32,70,100,-6
CCOC(=O)c1cn2c(C)nc3cccc(c1=O)c32,83,95,-49
CCOC(=O)c1cnc2c(N)cc(C)cc2c1O,,-2,
CCO/C(C)=N/c1cccc2c(O)cc(C(=O)OC)nc12,,24,
CCOC(=O)c1cnc2c([N+](=O)[O-])cccc2c1O,-2,13,106
CCOC(=O)c1cn2cnc3cc(C)cc(c1=O)c32,70,3,
CCOC(=O)c1cnc2c(NC=O)cccc2c1O,76,67,-26
COC(=O)c1cc(O)c2cccc(N)c2n1,3,10,100
O=C([O-])c1cc(=O)c2c(OCC(O)COc3cccc4oc(C(=O)[O-])cc(=O)c34)cccc2o1.[Na+].[Na+] [CROMOLYN SODIUM],2,100,
COC(=O)c1cc(O)c2cccc([N+](=O)[O-])c2n1,8,66,104
CCOC(=O)c1cnc2c(N)cccc2c1O,,19,86
O=CNc1cccc2c(O)c(C(=O)O)cnc12,0,62,
